# Assay outcomes as filed in PubChem.
# CAL PDZ FP-1 = CAL PDZ (human) peptide binding inhibition | purified CAL PDZ, TMR-peptide fluorescence polarization, 1 h | inhibition, % at 24.9 µM | 0.92% of 300,000 active | AID 602252;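 active = mean inhibition of at least 30% with at least half of replicates also reaching 30%; inconclusive = no clear call, values can overlap the other calls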;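 also: 0% = DMSO neutral control and 100% = excess unlabeled competitor peptide PRC23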
# S100A4 MyoIIA = S100A4-myosin IIA interaction inhibition | P26447 | S100A4/TAMRA-MyoIIA peptide fluorescence polarization | 0.14% of 360,000 active | inhibition, % at 10.7 µM | AID 652163;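 active = mean inhibition of at least 70% across replicates, with every replicate also reaching that level; inconclusive = mean inhibition reaches 70% but some replicates fall short; inactive = mean inhibition below 70%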
# Target sequence (P26447 whole entry, looked up): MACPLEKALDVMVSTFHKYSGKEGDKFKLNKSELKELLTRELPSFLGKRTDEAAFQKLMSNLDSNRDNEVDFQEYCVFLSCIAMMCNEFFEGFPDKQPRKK
#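 incubation = readout 5 min after mixing, signal stable up to 60 min | system = S100A4 monomer protein | buffer or medium = HEPES pH 7.2 with CaCl2, KCl, NaCl, DTT, Triton | benchmarks = neutral control DMSO, positive control TFP | also added = fluorescent myosin IIA peptide, 5 nM | compound dosing = one concentration per compound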
# ERAP1 HTS inh = inhibitors of human ERAP1 aminopeptidase; recombinant ERAP1, Leu-AMC fluorescence, 60 min; inhibition, % at 10.7 µM; 0.15% of 340,000 active;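 active = mean replicate inhibition of at least 30%, or all replicates individually reaching that 30% level; inactive = mean below 30% and not every replicate reaching it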;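 also: 0% = neutral control wells and 100% = L-leucinethiol positive control wells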
# DENV2 CPE rescue = DENV2-induced cell death inhibition; DENV2-infected cells, cytopathic effect rescue, plate reader; CPE inhibition, % at 9.99 µM; 1.7% of 350,000 active; in the data active = CPE inhibition above about 20%, passing the limit was not always enough; inconclusive = no clear call, values can overlap the other calls; tested in BHK-21 cells;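 also: 0% = median of neutral control wells and 100% = median of positive control wells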
# CAL PDZ FP-2 = blocks peptide binding to human CAL PDZ domain; purified CAL PDZ, TMR-peptide fluorescence polarization, 1 h; 0.02% of 330,000 active; Q9HD26; inhibition, % at 20 µM;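 active = highest replicate inhibition of at least 40%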;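 also: plate controls were DMSO neutral control wells for no effect and unlabeled competitor peptide control wells for full effect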
#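 material = purified tagged CAL PDZ domain construct (CerCALP) | compound dosing = 20 µM, one dose | times = 1 h at RT | measured by = fluorescence polarization from S- and P-plane intensities, G-factor corrected | read-out = inhibition from polarization loss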
# SIRT5 inh = sirtuin-5 (human) deacylase inhibition; 1.1% of 330,000 active; Purified SirT5, succinyl-peptide AMC, trypsin-coupled fluorescence; Q9NXA8; inhibition, % at 15 µM; in the data active = inhibition above about 15%; inconclusive = no clear call, values can overlap the other calls
# Target sequence (Q9NXA8 whole entry, looked up): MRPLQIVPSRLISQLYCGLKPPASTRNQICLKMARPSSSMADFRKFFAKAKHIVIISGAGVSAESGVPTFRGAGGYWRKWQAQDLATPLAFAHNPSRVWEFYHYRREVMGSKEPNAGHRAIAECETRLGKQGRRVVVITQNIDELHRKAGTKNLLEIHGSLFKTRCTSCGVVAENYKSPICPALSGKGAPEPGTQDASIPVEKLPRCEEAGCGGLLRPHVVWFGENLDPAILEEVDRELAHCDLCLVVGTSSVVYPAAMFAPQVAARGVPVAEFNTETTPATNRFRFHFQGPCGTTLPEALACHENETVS
# Active calls of the source: *; ? = inconclusive; / = no result given. Most compounds without a hit are left out; they make up all but 2.9% or so of the library.
SMILES,CAL PDZ FP-1,S100A4 MyoIIA,ERAP1 HTS inh,DENV2 CPE rescue,CAL PDZ FP-2,SIRT5 inh
COc1ccc(S(=O)(=O)N[C@@H]2CC[C@@H](CC(=O)NCc3ccccc3F)O[C@@H]2CO)cc1,/,-5,-3,-4,/,1
C[C@H](CO)N1C[C@H](C)[C@@H](CN(C)Cc2ccccc2)OCCCC[C@H](C)Oc2ccc(NC(=O)C3CCCCC3)cc2C1=O,/,-3,-3,-2,/,3
O=C(Nc1ccccn1)Nc1ccccc1Cl,31*,2,2,0,3,-1
C=CCn1cnnc1SCC(=O)NCC1COc2ccccc2O1 (stereo unspecified),-3,-1,2,1,-2,-3
C[C@H](CO)N1C[C@H](C)[C@H](CN(C)Cc2ccc(C(F)(F)F)cc2)Oc2ccc(NC(=O)Nc3ccccc3)cc2CC1=O,/,-1,-3,25*,/,-1
COc1ccccc1N(CC(=O)N1CCN(c2ccc(F)cc2)CC1)S(=O)(=O)c1ccc(C)cc1,55*,-8,2,0,-2,-2
Cc1ccc(N=C2NC(=O)/C(=C\c3ccsc3)S2)c(C)c1,5,-3,-1,96*,-5,5
COCC(=O)N(C)C[C@H]1Oc2cc(-c3ccc(C#N)cc3)ccc2S(=O)(=O)N([C@@H](C)CO)C[C@@H]1C,/,-25,0,5,/,-1
O=C(c1ccc(F)cc1)N1CCCCN2[C@@H](CO)[C@@H](c3ccc(C#CC4(O)CCCC4)cc3)[C@@H]2C1,/,-7,5,36*,/,7
O=S(=O)(NCC[C@H]1CC[C@@H](NS(=O)(=O)c2cccc(F)c2)[C@@H](CO)O1)c1cccc(F)c1,/,2,2,11,/,-5
COCC#Cc1ccc2c(c1)O[C@H](CN(C)S(=O)(=O)c1cccc(F)c1)[C@H](C)CN([C@H](C)CO)S2(=O)=O,/,-45,-2,11,/,0
O=C(NCC[C@@H]1CC[C@H](NC(=O)C2CCCCC2)[C@@H](CO)O1)c1cc(Cl)cc(Cl)c1,/,4,-1,0,/,-5
COc1ccc(NC(=O)Nc2ccc3c(c2)CC(=O)N([C@@H](C)CO)C[C@@H](C)[C@@H](CN(C)C(=O)Nc2ccc4c(c2)OCO4)O3)cc1,/,-1,0,10,/,3
O=C(N[C@@H]1CC[C@H](CCNC(=O)c2ccccc2F)O[C@H]1CO)c1cnccn1,/,-1,2,6,/,2
CNC[C@H]1OCCCC[C@@H](C)Oc2ccc(N(C)C)cc2C(=O)N([C@H](C)CO)C[C@@H]1C,/,-4,1,16,/,-3
C[C@@H]1CN([C@@H](C)CO)C(=O)c2cc(NS(=O)(=O)c3cccs3)ccc2O[C@@H](C)CCCCO[C@@H]1CN(C)Cc1ccccc1,/,1,3,7,/,0
O=C(NC1CC1)c1ccc(NC(=O)C2CCCC2)cc1,10,-4,/,72*,-1,/
O=C1CCN(Cc2cccnc2)CCN1[C@H](CO)c1ccccc1,1,0,/,-4,-1,/
O=[N+]([O-])c1nn(-c2ccccc2)n(O)c1=NCc1ccc2c(c1)OCO2,-6,/,/,/,-1,/
CCSc1ccccc1C(=O)NCCc1ccccc1,46*,-4,5,3,0,0
CC(=O)c1ccc(OCc2cc(C(=O)NCCc3ccc(Cl)cc3)no2)cc1,68*,1,0,6,2,0
CCCC(=O)Nc1ccc2c(c1)OC[C@@H](C)N(Cc1ccccn1)C[C@H](C)[C@@H](OC)CN(C)C2=O,/,0,8,64*,/,-1
O=C(O)c1ccc(Cl)c(S(=O)(=O)Nc2ccc(S(=O)(=O)N3CCCC3)cc2)c1,-5,3,1,-9,-1,5
CO[C@H]1CN(C)C(=O)c2cc(C#N)ccc2OC[C@@H]2O[C@H](CC[C@H]2OC)CCN(C)C(=O)[C@H]1C,/,-3,0,-3,/,1
C[C@@H]1CN([C@H](C)CO)C(=O)c2cc(NC(=O)Nc3ccc(C(F)(F)F)cc3)ccc2O[C@@H]1CN(C)Cc1ccc(Cl)c(Cl)c1,/,3,0,46*,/,5
